Calls of active or inactive are those of the source. The rule behind the calls is not given here.
Experiments:
Mus musculus [1] = experiment: Antidepressant activity in mouse assessed as immobility time at 30 mg/kg, ip by forced swimming test (reference value: 172.3 +/- 9.67 sec); format: functional
Mus musculus [2] = experiment: Antiinflammatory activity against dimethylbenzene-induced ear edema mouse model assessed as inhibition of ear edema at 30 mg/kg, ip pretreated with compounds followed by dimethylbenzene challenge relative to control; format: functional
Procedure, shortened: (§1)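 Intraperitoneal dosing (test agents 30 mg/kg, reference 3 mg/kg) given before topical dimethylbenzene to mouse ear. Ear inflammation was measured by weight (mg), and inhibition was expressed as percent versus control at 60 min.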

Mus musculus [3] = experiment: Antiinflammatory activity against dimethylbenzene-induced ear edema mouse model assessed as inhibition of ear edema at 3 mg/kg, ip pretreated with compounds followed by dimethylbenzene challenge relative to control; format: functional; procedure, shortened: as §1
Mus musculus [4] = experiment: Analgesic activity in mouse assessed as inhibition of acetic acid-induced writhing at 3 mg/kg, ip relative to control; format: functional
Mus musculus [5] = experiment: Antidepressant activity in mouse assessed as reduction in duration of immobility at 30 mg/kg, ip relative to control; format: functional
Mus musculus [6] = experiment: Antidepressant activity in mouse assessed as immobility time at 3 mg/kg, ip by forced swimming test (reference value: 172.3 +/- 9.67 sec); format: functional
Mus musculus [7] = experiment: Antidepressant activity in mouse assessed as increase in serotonin level at 3 mg/kg, ip; format: functional, organism-based
Mus musculus [8] = experiment: Antidepressant activity in mouse assessed as change in dopamine level at 3 mg/kg, ip; format: functional, organism-based
Mus musculus [9] = experiment: Antidepressant activity in mouse assessed as change in norepinephrine level at 3 mg/kg, ip; format: functional, organism-based
Mus musculus [10] = experiment: Antidepressant activity in mouse assessed as reduction in duration of immobility at 3 mg/kg, ip relative to control; format: functional
[11] = biological target: T1, Prostaglandin G/H synthase 1 (Ovis aries, UniProt P05979); experiment: Inhibition of ovine COX1 by ELISA
T1 sequence (P05979 whole entry): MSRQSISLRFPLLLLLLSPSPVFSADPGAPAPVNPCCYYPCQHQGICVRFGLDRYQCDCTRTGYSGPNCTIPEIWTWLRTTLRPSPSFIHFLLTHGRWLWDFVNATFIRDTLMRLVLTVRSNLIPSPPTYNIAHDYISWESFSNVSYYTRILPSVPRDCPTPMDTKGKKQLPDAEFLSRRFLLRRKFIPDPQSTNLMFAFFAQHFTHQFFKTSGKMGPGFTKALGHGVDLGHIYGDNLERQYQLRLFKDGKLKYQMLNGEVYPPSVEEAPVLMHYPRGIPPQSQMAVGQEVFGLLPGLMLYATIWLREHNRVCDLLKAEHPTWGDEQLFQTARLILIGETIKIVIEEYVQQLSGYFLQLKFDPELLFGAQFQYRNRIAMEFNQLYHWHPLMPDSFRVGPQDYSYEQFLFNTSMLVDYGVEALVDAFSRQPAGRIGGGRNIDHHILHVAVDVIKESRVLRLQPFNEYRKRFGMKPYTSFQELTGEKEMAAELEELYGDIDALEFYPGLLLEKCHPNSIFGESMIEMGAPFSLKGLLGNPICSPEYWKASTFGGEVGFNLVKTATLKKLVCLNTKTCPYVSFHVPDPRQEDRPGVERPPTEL
Procedure, shortened: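 Ovine COX-1 inhibition followed through enzyme peroxidase activity with a colorimetric enzyme immunoassay kit; IC50 values determined; mean and SD of three measurements.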

Mus musculus [12] = experiment: Antidepressant activity in mouse assessed as increase in serotonin level at 30 mg/kg, ip; format: functional, organism-based
Procedure, shortened: (§2)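 Mice under stress treated intraperitoneally (30 mg/kg), alongside normal-vehicle and stress-vehicle groups; serotonin, norepinephrine and dopamine levels measured; n = 8 per group; values as mean ± SEM; significance tested against stress vehicle and normal vehicle.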

Mus musculus [13] = experiment: Antidepressant activity in mouse assessed as change in dopamine level at 30 mg/kg, ip; format: functional, organism-based; procedure, shortened: as §2
Mus musculus [14] = experiment: Antidepressant activity in mouse assessed as change in norepinephrine level at 30 mg/kg, ip; format: functional, organism-based; procedure, shortened: as §2

Row | SMILES | Time (Mus musculus [1]) [s] | inhibition in vivo at 30 mg/kg (Mus musculus [2]) [%] | inhibition in vivo at 30 mg/kg (Mus musculus [5]) [%] | other results
1 | Cc1nc2ccccc2c(-c2ccccc2)c1C(=O)/C=C/c1ccc(N(C)C)cc1 | 47.5 | 69.7 | – | –
2 | Cc1nc2ccccc2c(-c2ccccc2)c1C(=O)/C=C/c1ccccc1Br | 60.3 | 55 | – | –
3 | Cc1cccc(/C=C/C(=O)c2c(C)nc3ccccc3c2-c2ccccc2)c1 | 57.5 | 67.1 | – | –
4 | COc1ccc2c(c1)c(CC(=O)O)c(C)n2C(=O)c1ccc(Cl)cc1 [INDOMETHACIN] | – | – | – | inhibition in vivo at 3 mg/kg (Mus musculus [3]): 51.1%; inhibition in vivo at 3 mg/kg (Mus musculus [4]): 78.3%
5 | Cc1nc2ccccc2c(-c2ccccc2)c1C(=O)/C=C/c1ccc(Cl)cc1 | 29.3 | 85.5 | 83 | –
6 | COc1ccc(/C=C/C(=O)c2c(C)nc3ccccc3c2-c2ccccc2)cc1O | 52.3 | 65.5 | – | –
7 | Cc1nc2ccccc2c(-c2ccccc2)c1C(=O)/C=C/c1c(Cl)cccc1Cl | 52 | 46.7 | – | –
8 | COc1ccc(/C=C/C(=O)c2c(C)nc3ccccc3c2-c2ccccc2)cc1 | 83.5 | 66.7 | – | –
9 | COc1ccccc1/C=C/C(=O)c1c(C)nc2ccccc2c1-c1ccccc1 | 109.3 | 62.1 | – | –
10 | Cc1nc2ccccc2c(-c2ccccc2)c1C(=O)/C=C/c1ccc(F)cc1F | 51.5 | 65.8 | – | –
11 | Cc1nc2ccccc2c(-c2ccccc2)c1C(=O)/C=C/c1cccc(Br)c1 | 13.8 | 72.9 | 92 | –
12 | Cc1nc2ccccc2c(-c2ccccc2)c1C(=O)/C=C/c1ccc([N+](=O)[O-])cc1 | 46.8 | 42.9 | 72.8 | –
13 | Cc1nc2ccccc2c(-c2ccccc2)c1C(=O)/C=C/c1ccc(O)cc1 | 79.3 | 78.8 | – | –
14 | CNCCC(Oc1ccc(C(F)(F)F)cc1)c1ccccc1 (stereo unspecified) [FLUOXETINE] | – | – | – | Time (Mus musculus [6]): 88.1 s; Activity (Mus musculus [7]): Active; Activity (Mus musculus [8]): inactive; Activity (Mus musculus [9]): inactive; inhibition in vivo at 3 mg/kg (Mus musculus [10]): 48.9%
15 | Cc1nc2ccccc2c(-c2ccccc2)c1C(=O)/C=C/c1cccc(Cl)c1 | 48.5 | 53.6 | – | –
16 | Cc1nc2ccccc2c(-c2ccccc2)c1C(=O)/C=C/c1ccc(Br)cc1 | 75.8 | 74.1 | – | –
17 | COc1cccc(/C=C/C(=O)c2c(C)nc3ccccc3c2-c2ccccc2)c1 | 48.5 | 74.6 | – | –
18 | Cc1nc2ccccc2c(-c2ccccc2)c1C(=O)/C=C/c1ccccc1F | 49.3 | 81.2 | – | –
19 | Cc1nc2ccccc2c(-c2ccccc2)c1C(=O)/C=C/c1ccc(C(C)C)cc1 | 22.8 | 76.8 | 86.8 | IC50 [11]: 8.95 µM; Activity (Mus musculus [12]): Active; Activity (Mus musculus [13]): inactive; Activity (Mus musculus [14]): inactive
20 | Cc1nc2ccccc2c(-c2ccccc2)c1C(=O)/C=C/c1cccc(O)c1 | 32.8 | 65.2 | 80 | –
21 | Cc1nc2ccccc2c(-c2ccccc2)c1C(=O)/C=C/c1ccc(F)cc1 | 25.8 | 88.3 | 85 | IC50 [11]: 10.2 µM; Activity (Mus musculus [12]): Active; Activity (Mus musculus [13]): inactive; Activity (Mus musculus [14]): inactive
22 | Cc1nc2ccccc2c(-c2ccccc2)c1C(=O)/C=C/c1ccccc1Cl | 136.3 | 73.2 | – | –
23 | Cc1nc2ccccc2c(-c2ccccc2)c1C(=O)/C=C/c1ccc(Cl)cc1Cl | 31.5 | 81.3 | 81 | –
24 | Cc1ccc(/C=C/C(=O)c2c(C)nc3ccccc3c2-c2ccccc2)cc1 | 63 | 61.3 | – | –
25 | Cc1nc2ccccc2c(-c2ccccc2)c1C(=O)/C=C/c1cccc(F)c1 | 38.3 | 69.2 | 77.8 | –
26 | Cc1ccccc1/C=C/C(=O)c1c(C)nc2ccccc2c1-c1ccccc1 | 86.3 | 70.9 | – | –

Reference: ChEMBL document CHEMBL4619741, “Screening of chalcone analogs with anti-depressant, anti-inflammatory, analgesic, and COX-2-inhibiting effects” (Bioorg Med Chem Lett, 2020)
